Tests used:
Type in all cases: functional
HOP-62 = assay: Cytotoxicity against human HOP62 cells after 48 hrs by SRB assay; conditions: HOP-62, 48 h
Method in brief: (§1)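 Five-dose run from the sixty-line panel, at 10−4, 10−5, 10−6, 10−7 and 10−8 M. SRB-stain OD is read just before compound addition, after 48 hrs of exposure, and in vehicle controls, giving percentage growth; negative growth indicates cytotoxicity. GI50 is the concentration giving 50% reduction in net protein increase versus control cells. LC50 is the concentration lethal to 50% of cells.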

K562 = assay: Cytotoxicity against human K562 cells after 48 hrs by SRB assay; conditions: K562, 48 h, read-out: LC50 (the source's name); method in brief: as §1
IGROV-1 = assay: Cytotoxicity against human IGROV1 cells after 48 hrs by SRB assay; conditions: IGROV-1, 48 h; method in brief: as §1
COLO 205 = assay: Cytotoxicity against human COLO205 cells after 48 hrs by SRB assay; conditions: COLO 205, 48 h; method in brief: as §1
MDA-MB-468 [1] = assay: Cytotoxicity against human MDA-MB-468 cells assessed as growth inhibition at 10 uM after 48 hrs by SRB assay; conditions: MDA-MB-468, 48 h, read-out: GI
Method in brief: (§2)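 Single-dose screen at 10µM across the sixty-cell-line panel. Percentage growth is derived from SRB-stain OD taken just before compound exposure, after 48 hrs exposure, and in vehicle-treated controls. Negative values indicate cytotoxicity.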

BT-549 = assay: Cytotoxicity against human BT549 cells after 48 hrs by SRB assay; conditions: BT-549, 48 h; method in brief: as §1
HCT-116 = assay: Cytotoxicity against human HCT116 cells after 48 hrs by SRB assay; conditions: HCT-116, 48 h; method in brief: as §1
OVCAR-8 = assay: Cytotoxicity against human OVCAR8 cells after 48 hrs by SRB assay; conditions: OVCAR-8, 48 h; method in brief: as §1
NCI-H226 [2] = assay: Cytotoxicity against human NCI-H226 cells assessed as growth inhibition at 10 uM after 48 hrs by SRB assay; conditions: NCI-H226, 48 h, read-out: GI; method in brief: as §2
[3] = Cytotoxicity against human OVCAR5 cells after 48 hrs by SRB assay; conditions: OVCAR-5, 48 h; method in brief: as §1
NCI-H23 = assay: Cytotoxicity against human NCI-H23 cells after 48 hrs by SRB assay; conditions: NCI-H23, 48 h; method in brief: as §1
LOX IMVI = assay: Cytotoxicity against human LOXIMVI cells after 48 hrs by SRB assay; method in brief: as §1
RXF 393 = assay: Cytotoxicity against human RXF393 cells after 48 hrs by SRB assay; conditions: RXF 393, 48 h; method in brief: as §1
SNB-19 = assay: Cytotoxicity against human SNB19 cells after 48 hrs by SRB assay; conditions: SNB-19, 48 h; method in brief: as §1
TK-10 [4] = assay: Cytotoxicity against human TK10 cells assessed as growth inhibition at 10 uM after 48 hrs by SRB assay; conditions: TK-10, 48 h, read-out: GI; method in brief: as §2
SR = assay: Cytotoxicity against human SR cells after 48 hrs by SRB assay; method in brief: as §1
MCF7 = assay: Cytotoxicity against human MCF7 cells after 48 hrs by SRB assay; conditions: MCF7, 48 h; method in brief: as §1
A498 [5] = assay: Cytotoxicity against human A498 cells after 48 hrs by SRB assay; conditions: A498, 48 h; method in brief: as §1
MDA-MB-468 [6] = assay: Cytotoxicity against human MDA-MB-468 cells after 48 hrs by SRB assay; conditions: MDA-MB-468, 48 h; method in brief: as §1
NCI-H226 [7] = assay: Cytotoxicity against human NCI-H226 cells after 48 hrs by SRB assay; conditions: NCI-H226, 48 h; method in brief: as §1
[8] = Cytotoxicity against human NCI-ADR-RES cells after 48 hrs by SRB assay; method in brief: as §1
SN12C = assay: Cytotoxicity against human SN12C cells after 48 hrs by SRB assay; method in brief: as §1
SK-OV-3 = assay: Cytotoxicity against human SKOV3 cells after 48 hrs by SRB assay; conditions: SK-OV-3, 48 h; method in brief: as §1
[9] = Cytotoxicity against human OVCAR5 cells assessed as growth inhibition at 10 uM after 48 hrs by SRB assay; conditions: OVCAR-5, 48 h, read-out: GI; method in brief: as §2
A498 [10] = assay: Cytotoxicity against human A498 cells assessed as growth inhibition at 10 uM after 48 hrs by SRB assay; conditions: A498, 48 h, read-out: GI; method in brief: as §2
MDA-MB-231 = assay: Cytotoxicity against human MDA-MB-231 cells after 48 hrs by SRB assay; conditions: MDA-MB-231, 48 h; method in brief: as §1
SF-295 = assay: Cytotoxicity against human SF295 cells after 48 hrs by SRB assay; conditions: SF-295, 48 h; method in brief: as §1
[11] = Cytotoxicity against human UACC257 cells after 48 hrs by SRB assay; conditions: UACC-257, 48 h; method in brief: as §1
SW-620 = assay: Cytotoxicity against human SW620 cells after 48 hrs by SRB assay; conditions: SW-620, 48 h; method in brief: as §1
MDA-MB-435 = assay: Cytotoxicity against human MDA-MB-435 cells after 48 hrs by SRB assay; conditions: MDA-MB-435, 48 h; method in brief: as §1
SK-MEL-5 = assay: Cytotoxicity against human SK-MEL-5 cells after 48 hrs by SRB assay; conditions: SK-MEL-5, 48 h; method in brief: as §1
NCI-H460 = assay: Cytotoxicity against human NCI-H460 cells after 48 hrs by SRB assay; conditions: NCI-H460, 48 h; method in brief: as §1
786-0 = assay: Cytotoxicity against human 786-0 cells after 48 hrs by SRB assay; conditions: 786-0, 48 h; method in brief: as §1
T47D = assay: Cytotoxicity against human T47D cells after 48 hrs by SRB assay; method in brief: as §1
TK-10 [12] = assay: Cytotoxicity against human TK10 cells after 48 hrs by SRB assay; conditions: TK-10, 48 h; method in brief: as §1
SK-MEL-2 = assay: Cytotoxicity against human SK-MEL-2 cells after 48 hrs by SRB assay; conditions: SK-MEL-2, 48 h; method in brief: as §1
UACC-62 = assay: Cytotoxicity against human UACC62 cells after 48 hrs by SRB assay; conditions: UACC-62, 48 h; method in brief: as §1
[13] = read-out: LC50 (the source's name)

CN1C(=O)C(=Cc2cn(Cc3ccc(Cl)cc3)c3ccccc23)C(=O)N(C)C1=O
GI50 (HOP-62): 10.7 µM
CC50 (HOP-62; [13]): > 100 µM
CC50 (K562): > 100 µM
GI50 (IGROV-1): 2.88 µM
CC50 (IGROV-1; [13]): > 100 µM
GI50 (COLO 205): 2.78 µM
CC50 (COLO 205; [13]): 29.5 µM
inhibition of growth at 10 µM (MDA-MB-468 [1]): -71%
GI50 (BT-549): 12.5 µM
CC50 (BT-549; [13]): > 100 µM
GI50 (HCT-116): 4.47 µM
LC50 (HCT-116): > 100 µM
GI50 (OVCAR-8): 21.3 µM
CC50 (OVCAR-8; [13]): > 100 µM
inhibition of growth at 10 µM (NCI-H226 [2]): -82%
GI50 [3]: 0.16 µM
CC50 [3, 13]: > 100 µM
GI50 (NCI-H23): 10.2 µM
LC50 (NCI-H23): > 100 µM
GI50 (LOX IMVI): 17.3 µM
CC50 (LOX IMVI; [13]): > 100 µM
GI50 (RXF 393): 12.5 µM
LC50 (lethal concentration, 50%) (RXF 393): > 100 µM
GI50 (SNB-19): 18.3 µM
LC50 (SNB-19): > 100 µM
inhibition of growth at 10 µM (TK-10 [4]): -26%
GI50 (SR): 70.3 µM
LC50 (lethal concentration, 50%) (SR): > 100 µM
GI50 (MCF7): > 100 µM
LC50 (MCF7): > 100 µM
GI50 (A498 [5]): 0.04 µM
LC50 (A498 [5]): 0.64 µM
GI50 (MDA-MB-468 [6]): 0.06 µM
LC50 (MDA-MB-468 [6]): 0.7 µM
GI50 (NCI-H226 [7]): 1.26 µM
CC50 (NCI-H226 [7]; [13]): > 100 µM
GI50 [8]: 16.3 µM
CC50 [8, 13]: > 100 µM
GI50 (SN12C): 92.1 µM
CC50 (SN12C; [13]): > 100 µM
GI50 (SK-OV-3): 6.08 µM
LC50 (SK-OV-3): > 100 µM
inhibition of growth at 10 µM [9]: -23%
inhibition of growth at 10 µM (A498 [10]): -94%
GI50 (MDA-MB-231): 12.2 µM
CC50 (MDA-MB-231; [13]): > 100 µM
GI50 (SF-295): 1.21 µM
LC50 (SF-295): > 100 µM
GI50 [11]: 2.01 µM
CC50 [11, 13]: > 100 µM
GI50 (SW-620): > 100 µM
CC50 (SW-620; [13]): > 100 µM
GI50 (MDA-MB-435): > 100 µM
LC50 (MDA-MB-435): > 100 µM
GI50 (SK-MEL-5): > 100 µM
LC50 (SK-MEL-5): > 100 µM
GI50 (NCI-H460): 0.4 µM
CC50 (NCI-H460; [13]): > 100 µM
GI50 (786-0): 6.9 µM
LC50 (786-0): > 100 µM
GI50 (T47D): 3.53 µM
LC50 (T47D): > 100 µM
GI50 (TK-10 [12]): 0.18 µM
CC50 (TK-10 [12]; [13]): 50.4 µM
GI50 (SK-MEL-2): 2.84 µM
GI50 (UACC-62): 2.06 µM
LC50 (UACC-62): > 100 µM
